Measurements from ChEMBL document CHEMBL1155362, “Synthesis, characterization and derivatization of some novel types of mono- and bis-imidazolidineiminothiones and imidazolidineiminodithiones with antitumor, antiviral, antibacterial and antifungal activities--part I” (Eur J Med Chem, 2009).
In brackets after ≈: the same amount, converted by molar mass. Activity calls are given as the source filed them. The calls are words filed in the database; no cut-off is given here.

Assays:
HCT-116 [1] = experiment: Cytotoxicity against human HCT116 cells assessed as surviving fraction after 48 hrs by SRB assay; type: functional, cell-based; conditions: Homo sapiens, HCT-116, 48 h; read-out: IC50
How it was run: (§1)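 Cells seeded at 10⁴ cells/well and left 24 h to attach, then exposed to […] in triplicate wells per dose. Incubation 48 h, 37 °C, 5% CO₂. Cells fixed and stained with sulforhodamine B, excess dye removed with acetic acid, bound dye taken up in Tris EDTA and read on an ELISA reader. Surviving fraction plotted against concentration.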

HepG2 = experiment: Cytotoxicity against human HepG2 cells assessed as surviving fraction after 48 hrs by SRB assay; type: functional, cell-based; conditions: hepg2; how it was run: as §1
U-251 [2] = experiment: Cytotoxicity against human U251 cells assessed as surviving fraction after 48 hrs by SRB assay; type: functional, cell-based; conditions: Homo sapiens, U-251, 48 h; read-out: IC50; how it was run: as §1
MCF7 [3] = experiment: Cytotoxicity against human MCF7 cells assessed as reduction in surviving fraction at 5.0 ug/ml after 48 hrs by SRB assay; type: functional, cell-based; how it was run: as §1
[4] = Antitumor activity against mouse EAC cells assessed as inhibition of cell viability at 100 ug/ml after 2 hrs by trypan blue exclusion assay; type: functional; conditions: Ehrlich
How it was run: (§2)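 EAC cells aspirated from ascitic fluid of inoculated mice and diluted in saline; 0.1 mL cell suspension, 0.8 mL RPMI 1640 and 0.1 mL compound (25, 50 or 100) incubated 2 h at 37 °C; non-viable cells counted by trypan blue exclusion; % non-viable = dead/total × 100.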

MCF7 [5] = experiment: Cytotoxicity against human MCF7 cells assessed as reduction in surviving fraction at 1 ug/ml after 48 hrs by SRB assay; type: functional, cell-based; how it was run: as §1
HCT-116 [6] = experiment: Cytotoxicity against human HCT116 cells assessed as reduction in surviving fraction at 2.5 ug/ml after 48 hrs by SRB assay; type: functional, cell-based
How it was run: (§3)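 HCT116 cells seeded at 10⁴ per well and allowed to attach for 24 h; exposed to 0, 1, 2.5, 5 or 10 in triplicate for 48 h at 37 °C in 5% CO₂; fixed and stained with sulforhodamine B; bound dye recovered in Tris EDTA and read on an ELISA reader; surviving fraction plotted against concentration.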

Salmonella typhi [7] = experiment: Antimicrobial activity against Salmonella typhi NCIMB 9331 by macrotube dilution assay; type: functional, Salmonella enterica subsp. enterica serovar Typhi; conditions: Salmonella enterica
Candida albicans [8] = experiment: Antifungal activity against Candida albicans IMRU 3669 at 1 mg/ml by agar disk diffusion assay; type: functional; conditions: read-out: DIZ
How it was run: (§4)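 Fungi maintained on Czapek's Dox agar; agar well diffusion with 1 cm wells and […] of each concentration (1, 2.5, 5 mg/mL) in DMF; inhibition zone diameter measured.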

HCT-116 [9] = experiment: Cytotoxicity against human HCT116 cells assessed as reduction in surviving fraction at 5.0 ug/ml after 48 hrs by SRB assay; type: functional, cell-based; how it was run: as §3
Staphylococcus aureus [10] = experiment: Antimicrobial activity against Staphylococcus aureus NCTC 7447 by macrotube dilution assay; type: functional
MCF7 [11] = experiment: Cytotoxicity against human MCF7 cells assessed as reduction in surviving fraction at 2.5 ug/ml after 48 hrs by SRB assay; type: functional, cell-based; how it was run: as §1
MCF7 [12] = experiment: Cytotoxicity against human MCF7 cells assessed as reduction in surviving fraction at 10.0 ug/ml after 48 hrs by SRB assay; type: functional, cell-based; how it was run: as §1
[13] = Antitumor activity against mouse EAC cells assessed as inhibition of cell viability at 25 ug/ml after 2 hrs by trypan blue exclusion assay; type: functional; conditions: Ehrlich; how it was run: as §2
Human alphaherpesvirus 1 [14] = experiment: Antiviral activity against HSV1 infected african green monkey Vero cells at 10^-4 dilution of 5 mg/ml by plaque formation assay; type: functional
How it was run: (§5)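 Compound dilutions prepared from a 5 mg/mL DMSO stock, using the maximum non-toxic dilution for Vero cells over 3 days; 0.1 mL virus (10³) mixed with 0.1 mL compound for 1 h at room temperature; mixture inoculated onto washed Vero monolayers in 12-well plates and adsorbed at 37 °C; 2× MEM/agarose overlay applied; read-out % reduction in plaque count versus untreated virus control.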

Aspergillus niger [15] = experiment: Antifungal activity against Aspergillus niger Ferm-BAM C-21 at 2.5 mg/ml by agar disk diffusion assay; type: functional; conditions: read-out: DIZ; how it was run: as §4
Pseudomonas aeruginosa [16] = experiment: Antibacterial activity against Pseudomonas aeruginosa NCIB 9016 at 2.5 mg/ml by agar disk diffusion assay; type: functional; conditions: Pseudomonas aeruginosa, NCIB 9016; read-out: DIZ
Bacillus subtilis [17] = experiment: Antimicrobial activity against Bacillus subtilis NCTC 1040 by macrotube dilution assay; type: functional
Aspergillus niger [18] = experiment: Antifungal activity against Aspergillus niger Ferm-BAM C-21 at 1 mg/ml by agar disk diffusion assay; type: functional; conditions: read-out: DIZ; how it was run: as §4
HCT-116 [19] = experiment: Cytotoxicity against human HCT116 cells assessed as reduction in surviving fraction at 1 ug/ml after 48 hrs by SRB assay; type: functional, cell-based; how it was run: as §3
U-251 [20] = experiment: Cytotoxicity against human U251 cells assessed as reduction in surviving fraction at 1 ug/ml after 48 hrs by SRB assay; type: functional, cell-based; how it was run: as §1
Candida albicans [21] = experiment: Antifungal activity against Candida albicans IMRU 3669 at 5 mg/ml by agar disk diffusion assay; type: functional; conditions: Candida albicans, IMRU 3669; read-out: DIZ; how it was run: as §4
Bacillus subtilis [22] = experiment: Antibacterial activity against Bacillus subtilis NCIB 3610 at 1 mg/ml by agar disk diffusion assay; type: functional; conditions: Bacillus subtilis, NCIB 3610; read-out: DIZ
HeLa = experiment: Cytotoxicity against human HeLa cells assessed as surviving fraction after 48 hrs by SRB assay; type: functional, cell-based; conditions: Homo sapiens, HeLa, 48 h; read-out: IC50; how it was run: as §1
Candida albicans [23] = experiment: Antifungal activity against Candida albicans IMRU 3669 by macrotube dilution assay; type: functional
How it was run: (§6)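 Macrotube twofold dilution per NCCLS/CLSI guidelines for fungi; 2 mg compound in 2.0 mL DMF, serially diluted across 14 tubes of Czapek's Dox medium, with a control tube; inoculum added to halve the concentration; 30 °C for 72 h; MIC is the lowest concentration without visible growth.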

MCF7 [24] = experiment: Cytotoxicity against human MCF7 cells assessed as surviving fraction after 48 hrs by SRB assay; type: functional, cell-based; conditions: Homo sapiens, MCF7, 48 h; read-out: IC50; how it was run: as §1
Coxsackievirus B4 [25] = experiment: Antiviral activity against Coxsackievirus B4 infected african green monkey Vero cells at 10^-4 dilution of 5 mg/ml by plaque formation assay; type: functional, organism-based; how it was run: as §5
U-251 [26] = experiment: Cytotoxicity against human U251 cells assessed as reduction in surviving fraction at 2.5 ug/ml after 48 hrs by SRB assay; type: functional, cell-based; how it was run: as §1
HCT-116 [27] = experiment: Cytotoxicity against human HCT116 cells assessed as reduction in surviving fraction at 10.0 ug/ml after 48 hrs by SRB assay; type: functional, cell-based; how it was run: as §3
Klebsiella pneumoniae = experiment: Antimicrobial activity against Klebsiella pneumoniae NCIMB 9111 by macrotube dilution assay; type: functional
Bacillus subtilis [28] = experiment: Antibacterial activity against Bacillus subtilis NCIB 3610 at 5 mg/ml by agar disk diffusion assay; type: functional; conditions: Bacillus subtilis, NCIB 3610; read-out: DIZ
Pseudomonas aeruginosa [29] = experiment: Antibacterial activity against Pseudomonas aeruginosa NCIB 9016 at 1 mg/ml by agar disk diffusion assay; type: functional; conditions: Pseudomonas aeruginosa, NCIB 9016; read-out: DIZ
Aspergillus niger [30] = experiment: Antifungal activity against Aspergillus niger Ferm-BAM C-21 at 5 mg/ml by agar disk diffusion assay; type: functional; conditions: read-out: DIZ; how it was run: as §4
Hepatovirus A [31] = experiment: Antiviral activity against Hepatitis A virus infected african green monkey Vero cells at 10^-4 dilution of 5 mg/ml by plaque formation assay; type: functional; how it was run: as §5
Aspergillus niger [32] = experiment: Antifungal activity against Aspergillus niger Ferm-BAM C-21 by macrotube dilution assay; type: functional; how it was run: as §6
[33] = Antitumor activity against mouse EAC cells assessed as inhibition of cell viability at 50 ug/ml after 2 hrs by trypan blue exclusion assay; type: functional; conditions: Ehrlich; how it was run: as §2
Pseudomonas aeruginosa [34] = experiment: Antibacterial activity against Pseudomonas aeruginosa NCIB 9016 at 5 mg/ml by agar disk diffusion assay; type: functional; conditions: Pseudomonas aeruginosa, NCIB 9016; read-out: DIZ
U-251 [35] = experiment: Cytotoxicity against human U251 cells assessed as reduction in surviving fraction at 10.0 ug/ml after 48 hrs by SRB assay; type: functional, cell-based; how it was run: as §1
U-251 [36] = experiment: Cytotoxicity against human U251 cells assessed as reduction in surviving fraction at 5.0 ug/ml after 48 hrs by SRB assay; type: functional, cell-based; how it was run: as §1
Candida albicans [37] = experiment: Antifungal activity against Candida albicans IMRU 3669 at 2.5 mg/ml by agar disk diffusion assay; type: functional; conditions: read-out: DIZ; how it was run: as §4
Bacillus subtilis [38] = experiment: Antibacterial activity against Bacillus subtilis NCIB 3610 at 2.5 mg/ml by agar disk diffusion assay; type: functional; conditions: Bacillus subtilis, NCIB 3610; read-out: DIZ
Human alphaherpesvirus 1 [39] = experiment: Antiviral activity against HSV1 infected african green monkey Vero cells at 10^-2 dilution of 5 mg/ml by plaque formation assay; type: functional; how it was run: as §5
Staphylococcus aureus [40] = experiment: Antibacterial activity against Staphylococcus aureus NCTC 7447 at 1 mg/ml by agar disk diffusion assay; type: functional; conditions: read-out: DIZ
Salmonella typhi [41] = experiment: Antibacterial activity against Salmonella typhi NCIMB 9331 at 1 mg/ml by agar disk diffusion assay; type: functional, Salmonella enterica subsp. enterica serovar Typhi; conditions: Salmonella enterica, read-out: DIZ
Bacillus subtilis [42] = experiment: Antibacterial activity against Bacillus subtilis NCTC 1040 at 1 mg/ml by agar disk diffusion assay; type: functional; conditions: read-out: DIZ
Coxsackievirus B4 [43] = experiment: Antiviral activity against Coxsackievirus B4 infected african green monkey Vero cells at 10^-2 dilution of 5 mg/ml by plaque formation assay; type: functional; how it was run: as §5
Escherichia coli = experiment: Antibacterial activity against Escherichia coli NCTC 10416 at 1 mg/ml by agar disk diffusion assay; type: functional; conditions: read-out: DIZ
Aspergillus niger [44] = experiment: Antifungal activity against Aspergillus niger IMI 31726 at 1 mg/ml by agar disk diffusion assay; type: functional; conditions: read-out: DIZ
Hepatovirus A [45] = experiment: Antiviral activity against HAV infected african green monkey Vero cells at 10^-2 dilution of 5 mg/ml by plaque formation assay; type: functional; how it was run: as §5

N=C1C(=S)N(c2ccc(Br)cc2)C(=S)N1c1ccc(Br)cc1
IC50 (HCT-116 [1]): 4.56 µg/mL (≈ 10 µM)
IC50 (HepG2): Not Active
IC50 (U-251 [2]): 1.28 µg/mL (≈ 2.81 µM)
Activity (MCF7 [3]): Active
inhibition at 100 µg/mL [4]: 90%
Activity (MCF7 [5]): Active
Activity (HCT-116 [6]): Active
MIC (Salmonella typhi [7]): 1.95 µg/mL (≈ 4.28 µM)
zone of inhibition at 1000 µg/mL (Candida albicans [8]): 18 mm
Activity (HCT-116 [9]): Active
MIC (Staphylococcus aureus [10]): 15.6 µg/mL (≈ 34.3 µM)
Activity (MCF7 [11]): Active
Activity (MCF7 [12]): Active
inhibition at 25 µg/mL [13]: 50%
Activity (Human alphaherpesvirus 1 [14]): 50%
zone of inhibition at 2500 µg/mL (Aspergillus niger [15]): 18 mm
zone of inhibition at 2500 µg/mL (Pseudomonas aeruginosa [16]): 19 mm
MIC (Bacillus subtilis [17]): 3.9 µg/mL (≈ 8.57 µM)
zone of inhibition at 1000 µg/mL (Aspergillus niger [18]): 15 mm
Activity (HCT-116 [19]): Active
Activity (U-251 [20]): Active
zone of inhibition at 5000 µg/mL (Candida albicans [21]): 23 mm
zone of inhibition at 1000 µg/mL (Bacillus subtilis [22]): 21 mm
IC50 (HeLa): 8.93 µg/mL (≈ 19.6 µM)
MIC (Candida albicans [23]): 1.95 µg/mL (≈ 4.28 µM)
IC50 (MCF7 [24]): 3.09 µg/mL (≈ 6.79 µM)
Activity (Coxsackievirus B4 [25]): inactive
Activity (U-251 [26]): Active
Activity (HCT-116 [27]): Active
MIC (Klebsiella pneumoniae): 7.8 µg/mL (≈ 17.1 µM)
zone of inhibition at 5000 µg/mL (Bacillus subtilis [28]): 32 mm
zone of inhibition at 1000 µg/mL (Pseudomonas aeruginosa [29]): 18 mm
zone of inhibition at 5000 µg/mL (Aspergillus niger [30]): 20 mm
Activity (Hepatovirus A [31]): inactive
MIC (Aspergillus niger [32]): 0.49 µg/mL (≈ 1.08 µM)
inhibition at 50 µg/mL [33]: 70%
zone of inhibition at 5000 µg/mL (Pseudomonas aeruginosa [34]): 21 mm
Activity (U-251 [35]): Active
Activity (U-251 [36]): Active
zone of inhibition at 2500 µg/mL (Candida albicans [37]): 20 mm
zone of inhibition at 2500 µg/mL (Bacillus subtilis [38]): 25 mm

O=C1C(=S)N(c2ccc(Br)cc2)C(=O)N1c1ccc2c(c1)Cc1ccccc1-2
Activity (Human alphaherpesvirus 1 [39]): 40%
zone of inhibition at 1000 µg/mL (Staphylococcus aureus [40]): 13 mm
zone of inhibition at 1000 µg/mL (Salmonella typhi [41]): 12 mm
zone of inhibition at 1000 µg/mL (Bacillus subtilis [42]): 14 mm
zone of inhibition at 1000 µg/mL (Candida albicans [8]): 13 mm
Activity (Coxsackievirus B4 [43]): inactive
zone of inhibition at 1000 µg/mL (Escherichia coli): 11 mm
zone of inhibition at 1000 µg/mL (Aspergillus niger [44]): 13 mm
Activity (Hepatovirus A [45]): inactive
